# Assay results reported in ChEMBL document CHEMBL1152203, “New jasmonate analogues as potential anti-inflammatory agents” (Bioorg Med Chem, 2008).
# Activity calls are given as the source filed them. The calls are words filed in the database; no cut-off is given here.
# Tests used:
# RAW264.7 [1] = assay: Antiinflammatory activity in LPS-stimulated mouse RAW264.7 cells assessed as inhibition of NO production after 24 hrs by Griess reagent method; assay type: functional, cell-based
# Outline: (§1)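 RAW264.7 cells at 1.5 × 10^5 cells/mL, pre-incubated 18 h in 24-well plates, then stimulated with LPS (1 µg/mL) alone or with test samples for 24 h. Samples dissolved in EtOH diluted with DMEM, solvent ≤0.1% final. NO in supernatant by Griess reagent (10 min, room temperature, light protected, absorbance 540 nm); IL-6 and TNF-α by ELISA. Mean ± SD.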
# RAW264.7 [2] = assay: Antiinflammatory activity in LPS-stimulated mouse RAW264.7 cells assessed as inhibition of IL6 production at after 24 hrs by ELISA; assay type: functional, cell-based; outline: as §1
# RAW264.7 [3] = assay: Antiinflammatory activity in LPS-stimulated mouse RAW264.7 cells assessed as inhibition of TNFalpha production after 24 hrs by ELISA; assay type: functional, cell-based; outline: as §1
# RAW264.7 [4] = assay: Antiinflammatory activity in LPS-stimulated mouse RAW264.7 cells assessed as inhibition of NO production at 25 uM after 24 hrs by Griess reagent method; assay type: functional, cell-based
# Outline: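 Test samples at 12.5 and 25.0 µM with LPS (1 µg/mL) on RAW264.7 cells (1.5 × 10^5 cells/mL) for 24 h. NO read by Griess method, IL-6 and TNF-α by ELISA. Means ± SD of triplicate experiments.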
# RAW264.7 [5] = assay: Antiinflammatory activity in LPS-stimulated mouse RAW264.7 cells assessed as inhibition of NO production at 12.5 uM after 24 hrs by Griess reagent method; assay type: functional, cell-based; outline: as §1
# RAW264.7 [6] = assay: Antiinflammatory activity in LPS-stimulated mouse RAW264.7 cells assessed as inhibition of IL6 production at 12.5 uM after 24 hrs by ELISA; assay type: functional, cell-based; outline: as §1
# RAW264.7 [7] = assay: Antiinflammatory activity in LPS-stimulated mouse RAW264.7 cells assessed as inhibition of TNFalpha production at 12.5 uM after 24 hrs by ELISA; assay type: functional, cell-based; outline: as §1
# RAW264.7 [8] = assay: Antiinflammatory activity in LPS-stimulated mouse RAW264.7 cells assessed as inhibition of NO production at 10 uM after 24 hrs by Griess reagent method; assay type: functional, cell-based
# Outline: (§2)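 Samples and prostaglandin references tested at 10 and 30 µM alongside LPS (1 µg/mL) in RAW264.7 cells (1.5 × 10^5 cells/mL), 24 h; NO by Griess reagent. Triplicate experiments, means ± SD.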
# RAW264.7 [9] = assay: Antiinflammatory activity in LPS-stimulated mouse RAW264.7 cells assessed as inhibition of NO production at 30 uM after 24 hrs by Griess reagent method; assay type: functional, cell-based; outline: as §2
# RAW264.7 [10] = assay: Antiinflammatory activity in LPS-stimulated mouse RAW264.7 cells assessed as inhibition of NO production at 100 uM after 24 hrs by Griess reagent method; assay type: functional, cell-based
# Outline: (§3)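 Conditions used at 50 and 100 µM: RAW264.7 cells (1.5 × 10^5 cells/mL) stimulated with LPS (1 µg/mL) alone or with samples for 24 h. Supernatant NO measured by Griess reagent, absorbance 540 nm; IL-6 and TNF-α by ELISA. Means ± SD of duplicate experiments; blank and LPS-only controls.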
# RAW264.7 [11] = assay: Antiinflammatory activity in LPS-stimulated mouse RAW264.7 cells assessed as inhibition of NO production at 50 uM after 24 hrs by Griess reagent method; assay type: functional, cell-based; outline: as §3
# RAW264.7 [12] = assay: Antiinflammatory activity in LPS-stimulated mouse RAW264.7 cells assessed as inhibition of IL6 production at 50 uM after 24 hrs by ELISA; assay type: functional, cell-based; outline: as §1
# RAW264.7 [13] = assay: Antiinflammatory activity in LPS-stimulated mouse RAW264.7 cells assessed as inhibition of TNFalpha production at 50 uM after 24 hrs by ELISA; assay type: functional, cell-based; outline: as §3
# RAW264.7 [14] = assay: Cytotoxicity against LPS-stimulated mouse RAW264.7 cells at 100 uM after 24 hrs by MTT assay; assay type: cell-based; details: raw264.7, 24 h
# Outline: (§4)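 Viability of RAW264.7 cells (1.5 × 10^5 cells/mL) after 24 h exposure to LPS (1 µg/mL) plus test sample, by MTT. MTT added for 4 h, formazan dissolved in DMSO, absorbance 540 nm. Means ± SD of duplicate (50, 100 µM) or triplicate (other concentrations) experiments.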
# RAW264.7 [15] = assay: Cytotoxicity against LPS-stimulated mouse RAW264.7 cells at 50 uM after 24 hrs by MTT assay; assay type: cell-based; details: raw264.7, 24 h; outline: as §4
# RAW264.7 [16] = assay: Cytotoxicity against LPS-stimulated mouse RAW264.7 cells at 12.5 uM after 24 hrs by MTT assay; assay type: cell-based; details: raw264.7, 24 h; outline: as §4
# RAW264.7 [17] = assay: Cytotoxicity against LPS-stimulated mouse RAW264.7 cells at 25 uM after 24 hrs by MTT assay; assay type: cell-based; details: raw264.7, 24 h; outline: as §4
# RAW264.7 [18] = assay: Antiinflammatory activity in LPS-stimulated mouse RAW264.7 cells assessed as inhibition of NO production at 3.12 uM after 24 hrs by Griess reagent method; assay type: functional, cell-based
# Outline: (§5)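 NO series at 3.12, 6.25 and 12.5 µM: RAW264.7 cells (1.5 × 10^5 cells/mL) co-treated with LPS (1 µg/mL) for 24 h; nitrite by Griess reagent. Means ± SD of triplicate experiments.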
# RAW264.7 [19] = assay: Antiinflammatory activity in LPS-stimulated mouse RAW264.7 cells assessed as inhibition of NO production at 6.25 uM after 24 hrs by Griess reagent method; assay type: functional, cell-based; outline: as §5
# RAW264.7 [20] = assay: Cytotoxicity against LPS-stimulated mouse RAW264.7 cells at 3.12 uM after 24 hrs by MTT assay; assay type: cell-based; details: raw264.7, 24 h; outline: as §4
# RAW264.7 [21] = assay: Cytotoxicity against LPS-stimulated mouse RAW264.7 cells at 6.25 uM after 24 hrs by MTT assay; assay type: cell-based; details: raw264.7, 24 h; outline: as §4
# RAW264.7 [22] = assay: Cytotoxicity against LPS-stimulated mouse RAW264.7 cells at 10 uM after 24 hrs by MTT assay; assay type: cell-based; details: raw264.7, 24 h; outline: as §4
SMILES,Activity (RAW264.7 [1]),Activity (RAW264.7 [2]),Activity (RAW264.7 [3]),Activity (RAW264.7 [4]),Activity (RAW264.7 [5]),Activity (RAW264.7 [6]),Activity (RAW264.7 [7]),further results
CC/C=C\CC1C(=O)C=CC1CC(=O)NCCO (configuration not stated),Dose-dependent effect,Dose-dependent effect,Dose-dependent effect,Active,Active,Active,Active,–
CCCCCC1C(=O)C(I)=CC1CC(=O)OC (configuration not stated),Dose-dependent effect,Dose-dependent effect,Dose-dependent effect,–,–,–,–,–
CCCCCC1C(=O)C(Cl)=CC1CC(=O)OC (configuration not stated),Dose-dependent effect,Dose-dependent effect,Dose-dependent effect,Active,–,–,–,Activity (RAW264.7 [8]): Active; Activity (RAW264.7 [9]): Active
CCCCCC1C(=O)C=CC1CC(=O)NCCO (configuration not stated),Dose-dependent effect,Dose-dependent effect,Dose-dependent effect,Active,Active,Active,Active,–
CC/C=C\CC1C(=O)C=CC1CC(=O)OC (configuration not stated),Dose-dependent effect,Dose-dependent effect,Dose-dependent effect,Active,Active,Active,Active,Activity (RAW264.7 [10]): Active; Activity (RAW264.7 [11]): Active; Activity (RAW264.7 [12]): Active; Activity (RAW264.7 [13]): Active; Activity (RAW264.7 [14]): Toxic; Activity (RAW264.7 [15]): Toxic
CC/C=C\CC1C(=O)C(Br)=CC1CC(=O)OC (configuration not stated),Dose-dependent effect,Dose-dependent effect,Dose-dependent effect,–,–,–,–,Activity (RAW264.7 [16]): Toxic; Activity (RAW264.7 [17]): Toxic; Activity (RAW264.7 [18]): Active; Activity (RAW264.7 [19]): Active; Activity (RAW264.7 [20]): Non-toxic; Activity (RAW264.7 [21]): Non-toxic; Activity (RAW264.7 [8]): Active; Activity (RAW264.7 [9]): Active; Activity (RAW264.7 [22]): Toxic
CC/C=C\CC1C(=O)C(I)=CC1CC(=O)OC (configuration not stated),Dose-dependent effect,Dose-dependent effect,Dose-dependent effect,–,–,–,–,–
CCCCCC1C(=O)C=CC1CC(=O)OC (configuration not stated),Dose-dependent effect,Dose-dependent effect,Dose-dependent effect,–,–,–,–,–
CCCCCC1C(=O)C=CC1CC(=O)O (configuration not stated),Dose-dependent effect,Dose-dependent effect,Dose-dependent effect,Active,Active,Active,Active,–
CC/C=C\CC1C(=O)C=CC1CC(=O)NC(C)C (configuration not stated),Dose-dependent effect,Dose-dependent effect,Dose-dependent effect,Active,Active,Active,Active,–
CC/C=C\CC1C(=O)C(Cl)=CC1CC(=O)OC (configuration not stated),Dose-dependent effect,Dose-dependent effect,Dose-dependent effect,Active,–,–,–,Activity (RAW264.7 [8]): Active; Activity (RAW264.7 [9]): Active
CC/C=C\CC1C(=O)C=CC1CC(=O)O (configuration not stated),Dose-dependent effect,Dose-dependent effect,Dose-dependent effect,Active,Active,Active,Active,–
CC/C=C\CC1C(=O)C(Cl)=CC1CC(=O)O (configuration not stated),Dose-dependent effect,Dose-dependent effect,Dose-dependent effect,Active,Active,Active,Active,–
CCCCCC1C(=O)C(Br)=CC1CC(=O)OC (configuration not stated),Dose-dependent effect,Dose-dependent effect,Dose-dependent effect,–,–,–,–,Activity (RAW264.7 [16]): Toxic; Activity (RAW264.7 [17]): Toxic; Activity (RAW264.7 [18]): Active; Activity (RAW264.7 [19]): Active; Activity (RAW264.7 [20]): Non-toxic; Activity (RAW264.7 [21]): Non-toxic; Activity (RAW264.7 [8]): Active; Activity (RAW264.7 [9]): Active; Activity (RAW264.7 [22]): Toxic
CC/C=C\CC1C(=O)CCC1CC(=O)OC (configuration not stated) [METHYL JASMONATE],–,–,–,–,–,–,–,Activity (RAW264.7 [10]): Active; Activity (RAW264.7 [11]): Active; Activity (RAW264.7 [12]): Active; Activity (RAW264.7 [13]): Active; Activity (RAW264.7 [14]): Toxic; Activity (RAW264.7 [15]): Toxic
CC/C=C\CC1C(=O)C(C(=O)OC)=CC1CC(=O)OC (configuration not stated),–,–,–,–,–,–,–,Activity (RAW264.7 [10]): Active; Activity (RAW264.7 [11]): Active; Activity (RAW264.7 [12]): Active; Activity (RAW264.7 [13]): Active; Activity (RAW264.7 [14]): Toxic; Activity (RAW264.7 [15]): Toxic
CC/C=C\CC1C(=O)C(C#N)=CC1CC(=O)OC (configuration not stated),–,–,–,–,–,–,–,Activity (RAW264.7 [10]): Active; Activity (RAW264.7 [11]): Active; Activity (RAW264.7 [12]): Active; Activity (RAW264.7 [13]): Active; Activity (RAW264.7 [14]): Toxic; Activity (RAW264.7 [15]): Toxic
CCCCCC1C(=O)C=CC1CC(=O)NC(C)C (configuration not stated),Dose-dependent effect,Dose-dependent effect,Dose-dependent effect,Active,Active,Active,Active,–
CCCCCC1C(=O)C(Cl)=CC1CC(=O)O (configuration not stated),Dose-dependent effect,Dose-dependent effect,Dose-dependent effect,Active,Active,Active,Active,–
